The array DNA melting data of Ke et al. (doi:10.1101/2024.01.08.574731)

Assays:
[1] = folding enthalpy; higher = less favourable; fluorescence melt of hairpins on a sequencing array, two-state fit; conditions: sodium 0.088 M
Outline: (§1)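 Two-state fits, bootstrapped, provided melting temperature and folding enthalpy from Cy3 fluorescence normalised to pre-quench Cy3 and to control constructs. Library hairpins with annealed Cy3 and quencher oligos were imaged on a sequenced MiSeq flow cell in 50 mM Na-HEPES pH 8.0, 25 mM NaCl, at 2.5 °C intervals up to 60 °C. Four replicates were combined with inverse-variance weighting. A 9.35 °C upward shift was applied to fitted temperatures to match UV melts.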

[2] = melting temperature; fluorescence melt of hairpins on a sequencing array, two-state fit, raised by 9.35 °C to match UV melts; conditions: sodium 0.088 M
Outline: as §1

| Sequence | folding enthalpy [1] | Tm [2] |
| --- | --- | --- |
| GCATACGGAAACATATGC (((((.(....).))))) | -24.4 kcal/mol | 37 °C |
| GCATACGGAAACGCATGC ((((.((....)).)))) | -34.5 kcal/mol | 48.5 °C |
| GCATACGGAAACGTACGC ((.((((....)))).)) | -31.4 kcal/mol | 44.2 °C |
| GCATACGGAAACGTATAC (.(((((....))))).) | -16.9 kcal/mol | 34.9 °C |
| GCATACGGAAACGTGTGC (((.(((....))).))) | -50.6 kcal/mol | 55 °C |
| GCATAGCGAAAGCCTTGC (((..((....))..))) | -13.9 kcal/mol | 36.9 °C |
| GCATAGCGAAAGCGCTGC (((..((....))..))) | -16.5 kcal/mol | 51.3 °C |
| GCATAGCGAAAGCTAGGC ((.((((....)))).)) | -27.1 kcal/mol | 67 °C |
| GCATAGCGAAAGCTCAGC ((..(((....)))..)) | -14.3 kcal/mol | 30.6 °C |
| GCATAGCGAAAGCTCCGC ((..(((....)))..)) | -8.77 kcal/mol | 32.6 °C |
| GCATAGCGAAAGCTTAGC ((..(((....)))..)) | -16.2 kcal/mol | 41.6 °C |
| GCATAGCGAAAGCTTGC (((.(((....)))))) | -22.5 kcal/mol | 54.3 °C |
| GCATAGCGAAAGCTTGGC ((..(((....)))..)) | -18.6 kcal/mol | 41.9 °C |
| GCATAGGGAAACCCATGC ((((.((....)).)))) | -29.9 kcal/mol | 45.5 °C |
| GCATAGGGAAACCTATAC (.(((((....))))).) | -14.4 kcal/mol | 27.8 °C |
| GCATAGGGAAACTTATGC (((((.(....).))))) | -29.2 kcal/mol | 41.6 °C |
| GCATAGTCGAAAGACTGC (((..(((....)))))) | -15.2 kcal/mol | 43.1 °C |
| GCATATGGAAACATATGC (((((((....))))))) | -41.6 kcal/mol | 56.3 °C |
| GCATCACGAAAGTGCTGC (((.(((....))).))) | -44 kcal/mol | 52.4 °C |
| GCATCACGAAAGTGTGC (((.(((....)))))) | -39.2 kcal/mol | 56 °C |
| GCATCAGGAAACCGATGC (((((.(....).))))) | -33.4 kcal/mol | 50 °C |
| GCATCAGGAAACTGATAC (.(((((....))))).) | -18.7 kcal/mol | 34.2 °C |
| GCATCAGGAAACTGATGC (((((((....))))))) | -46.9 kcal/mol | 67.1 °C |

| Sequence | folding enthalpy [1] | Tm [2] |
| --- | --- | --- |
| GCATCCGAAAGGAATTGC ((((((....)))..))) | -20.2 kcal/mol | 36.9 °C |
| GCATCCGAAAGGACATGC ((((((....)))..))) | -23.1 kcal/mol | 43.3 °C |
| GCATCCGAAAGGAGTGC ((((((....))).))) | -22.5 kcal/mol | 51.2 °C |
| GCATCCGAAAGGATGTGC ((((((....)))..))) | -18.9 kcal/mol | 60.5 °C |
| GCATCCGGAAACGGACAC (..((((....))))..) | -12.7 kcal/mol | 21.6 °C |
| GCATCGAAAGATGC (((((....))))) | -31.8 kcal/mol | 69.2 °C |
| GCATCGCGAAAGCAAGGC ((.(.((....)).).)) | -12.7 kcal/mol | 39.6 °C |
| GCATCGCGAAAGCACTGC (((..((....))..))) | -14.7 kcal/mol | 38.5 °C |
| GCATCGCGAAAGCCATGC ((((.((....)).)))) | -35.7 kcal/mol | 56.3 °C |
| GCATCGCGAAAGCCTTGC (((..((....))..))) | -16.7 kcal/mol | 38.3 °C |
| GCATCGCGAAAGCGCGGC ((..(((....)))..)) | -14.8 kcal/mol | 44.7 °C |
| GCATCGCGAAAGCGGCGC ((..(((....)))..)) | -21.2 kcal/mol | 57.3 °C |
| GCATCGCGAAAGCGTCGC ((..(((....)))..)) | -11.5 kcal/mol | 42.1 °C |
| GCATCGCGAAAGCTCTGC (((..((....))..))) | -15.9 kcal/mol | 36.8 °C |
| GCATCGGCGAAAGCCTGC (((..(((....)))))) | -15.2 kcal/mol | 39.8 °C |
| GCATCGGGAAACCGACAC (..((((....))))..) | -11.9 kcal/mol | 25.8 °C |
| GCATCGGGAAACTGGTGC (((.(.(....).).))) | -29 kcal/mol | 42.7 °C |
| GCATCTGGAAACAAATGC ((((.((....)).)))) | -21.8 kcal/mol | 32.6 °C |
| GCATCTGGAAACAGACGC ((.((((....)))).)) | -33 kcal/mol | 44.2 °C |
| GCATCTGGAAACAGATAC (.(((((....))))).) | -16.8 kcal/mol | 36.3 °C |
| GCATCTGGAAACAGGTGC (((.(((....))).))) | -40.5 kcal/mol | 52.2 °C |
| GCATCTGGAAACGGATGC (((((.(....).))))) | -44.6 kcal/mol | 53.8 °C |
| GCATGCGAAAGCAACTGC ((((((....)))..))) | -14.2 kcal/mol | 40.2 °C |

| Sequence | folding enthalpy [1] | Tm [2] |
| --- | --- | --- |
| GCATGCGGAAACACACGC ((.((.(....).)).)) | -10.2 kcal/mol | 30.4 °C |
| GCATGCGGAAACACATGC (((((.(....).))))) | -42 kcal/mol | 49.7 °C |
| GCATGCGGAAACGCACGC ((.((((....)))).)) | -25.7 kcal/mol | 52.1 °C |
| GCATGCGGAAACGTATGC ((((.((....)).)))) | -41.4 kcal/mol | 56.1 °C |
| GCATGGCCGAAAGGCTGC (((..(((....)))))) | -13.2 kcal/mol | 53.3 °C |
| GCATGGCGAAAGCCACGC ((.((((....)))).)) | -17.6 kcal/mol | 60.9 °C |
| GCATGGCGAAAGCCCAGC ((..(((....)))..)) | -12 kcal/mol | 46.3 °C |
| GCATGGCGAAAGCCCCGC ((..(((....)))..)) | -12.4 kcal/mol | 29.6 °C |
| GCATGGCGAAAGCCCGGC ((..(((....)))..)) | -15.7 kcal/mol | 43.3 °C |
| GCATGGCGAAAGCCGCGC ((..(((....)))..)) | -19.7 kcal/mol | 61.1 °C |
| GCATGGCGAAAGCCGGGC ((..(((....)))..)) | -17.7 kcal/mol | 60.4 °C |
| GCATGGCGAAAGCCTAGC ((..(((....)))..)) | -17.9 kcal/mol | 52.1 °C |
| GCATGGCGAAAGCCTGC (((.(((....)))))) | -27 kcal/mol | 63.8 °C |
| GCATGGCGAAAGCGAGGC ((.(.((....)).).)) | -19 kcal/mol | 47.3 °C |
| GCATGGCGAAAGCGGTGC (((..((....))..))) | -23.8 kcal/mol | 56.1 °C |
| GCATGGCGAAAGCTTTGC (((..((....))..))) | -21.4 kcal/mol | 46.7 °C |
| GCATGGGGAAACCTGTGC (((..((....))..))) | -30.3 kcal/mol | 44.3 °C |
| GCATGGTCGAAAGACTGC (((..(((....)))))) | -18.1 kcal/mol | 39.8 °C |
| GCATGTGGAAACATGTGC (((..((....))..))) | -31.6 kcal/mol | 49.6 °C |
| GCATTACGAAAGTACTGC (((.(((....))).))) | -36.5 kcal/mol | 46.4 °C |
| GCATTACGAAAGTATGC (((.(((....)))))) | -26.9 kcal/mol | 48.7 °C |
| GCATTAGGAAACTAACGC ((.((((....)))).)) | -22.6 kcal/mol | 31.7 °C |
| GCATTCGAAAGAAAGTGC ((((((....)))..))) | -12.4 kcal/mol | 30.4 °C |

| Sequence | folding enthalpy [1] | Tm [2] |
| --- | --- | --- |
| GCATTCGAAAGAACATGC ((((((....)))..))) | -15.8 kcal/mol | 33 °C |
| GCATTCGAAAGAAGCTGC ((((((....)))..))) | -23.5 kcal/mol | 40.8 °C |
| GCATTCGAAAGAAGTTGC ((((((....)))..))) | -7.36 kcal/mol | 26 °C |
| GCATTCGGAAACGAGTGC (((.(((....))).))) | -46.7 kcal/mol | 53 °C |
| GCATTGCCGAAAGGCTGC (((..(((....)))))) | -14.8 kcal/mol | 46.5 °C |
| GCATTGCGAAAGCACCGC ((..(((....)))..)) | -10.7 kcal/mol | 34.5 °C |
| GCATTGCGAAAGCGAAGC ((.(.((....)).).)) | -14.5 kcal/mol | 38.9 °C |
| GCATTGCGAAAGCGACGC ((.(.((....)).).)) | -16.6 kcal/mol | 49.3 °C |
| GCATTGCGAAAGCGAGGC ((.(.((....)).).)) | -21 kcal/mol | 59.1 °C |
| GCATTGCGAAAGCTCTGC (((..((....))..))) | -23.5 kcal/mol | 39.2 °C |
| GCATTGCGAAAGCTTTGC (((..((....))..))) | -21.4 kcal/mol | 49.1 °C |
| GCATTTCGAAAGAAGTGC (((.(((....))).))) | -45.6 kcal/mol | 51.4 °C |
| GCCAAAGGAAACTCTGGC ((((.((....)).)))) | -32.6 kcal/mol | 35.4 °C |
| GCCAACGAAAGTTAAGGC ((((((....)))..))) | -25.6 kcal/mol | 45.8 °C |
| GCCAACGAAAGTTGCGGC ((((((....)))..))) | -16.9 kcal/mol | 51.5 °C |
| GCCAACGAAAGTTGTGGC ((((((....)))..))) | -18.4 kcal/mol | 48.4 °C |
| GCCAACGAAAGTTTAGGC ((((((....)))..))) | -28.2 kcal/mol | 43.8 °C |
| GCCAACGGAAACGTCGGC (((.(((....))).))) | -42.8 kcal/mol | 51.1 °C |
| GCCAAGCGAAAGCAAGGC (((..((....))..))) | -23.7 kcal/mol | 59.2 °C |
| GCCAAGCGAAAGCCTCGC ((.(.((....)).).)) | -5.93 kcal/mol | 23.1 °C |
| GCCAAGCGAAAGCTATGC ((..(((....)))..)) | -13.2 kcal/mol | 33.9 °C |
